In ChEMBL document CHEMBL1649139, “A novel gene, erm(41), confers inducible macrolide resistance to clinical isolates of Mycobacterium abscessus but is absent from Mycobacterium chelonae” (2009) one finds MIC data, which are given here for four compounds.

Converted amounts (≈) assume the structure as drawn. Numbered stars: 1 amine (or outer) side, 2 acyl side, 3 side chain; on linkers, the order of the positions; unused ones are H or OH. Bridge positions count the residues as written; N and C are the ends. Square brackets hold non-standard residues; d marks the D form. Peptide text beside a SMILES is read from it. * marks the point of attachment. X1 = O=C1C[C@@H](C(=O)[*:2])N([*:1])C[C@H]1CS[C@@H]1CN2CCC1CC2; NMePhe(4-NMe2) = CN[C@@H](Cc1ccc(N(C)C)cc1)C(=O)O; Picolinoyl(3-OH) = O=C(c1ncccc1O)*; Phg = N[C@H](C(=O)O)c1ccccc1; dAbu = CC[C@@H](N)C(=O)O

What all share (format): functional
Assay [1] deals with Mycobacteroides abscessus. Briefly: Antimicrobial activity against Mycobacterium abscessus isolate MC1028 at day 7 by broth microdilution method. The conditions noted are these: isolate MC1028, 168 h. The procedure, abridged: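 Clarithromycin MIC by CLSI-conforming broth microdilution. Before testing, cultures were preincubated for 3 days, either in medium alone or in clarithromycin or erythromycin (tested range 0.01–1 μg/ml). Preincubation ran for at least two generations, judged by turbidity increase. Plates were read on day 3 and on extended incubation at days 5 to 14.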
In general terms: Dilution methods test growth across graded concentrations, often in twofold steps.

Assay [2] has as its system Mycolicibacterium smegmatis. Briefly: Antimicrobial activity against Mycobacterium smegmatis transformed with erm allele Mycobacterium abscessus isolate MC1028 by broth microdilution method.
Assay [3] has as its system Mycolicibacterium smegmatis. As to the kind of experiment: Antimicrobial activity against Mycobacterium smegmatis transformed with erm allele Mycobacterium abscessus isolate MC720 preincubated with 2 ug/ml erythromycin for 20 to 24 hrs by broth microdilution method.
The test system of assay [4] is Mycolicibacterium smegmatis. Briefly: Antimicrobial activity against Mycobacterium smegmatis transformed with erm allele Mycobacterium abscessus isolate MC879 preincubated with 2 ug/ml erythromycin for 20 to 24 hrs by broth microdilution method.
For assay [5], the system named is Mycolicibacterium smegmatis. As to the kind of experiment: Antimicrobial activity against Mycobacterium smegmatis transformed with erm allele Mycobacterium abscessus isolate MC719 preincubated with 2 ug/ml erythromycin for 20 to 24 hrs by broth microdilution method.
Assay [6] concerns Mycolicibacterium smegmatis. As to the kind of experiment: Antimicrobial activity against Mycobacterium smegmatis transformed with erm allele Mycobacterium abscessus isolate MC958 by broth microdilution method.
Assay [7] relates to Mycolicibacterium smegmatis. As to the kind of experiment: Antimicrobial activity against Mycobacterium smegmatis transformed with erm allele Mycobacterium abscessus isolate MC958 preincubated with 2 ug/ml erythromycin for 20 to 24 hrs by broth microdilution method.
For assay [8], the system named is Mycobacteroides abscessus. Briefly: Antimicrobial activity against Mycobacterium abscessus isolate MC879 on day 4 by broth microdilution method. The conditions noted are these: isolate MC879, 96 h.
Assay [9] concerns Mycolicibacterium smegmatis. As to the kind of experiment: Antimicrobial activity against Mycobacterium smegmatis transformed with erm allele Mycobacterium abscessus isolate MAB30 by broth microdilution method.
Assay [10] deals with Mycolicibacterium smegmatis. As to the kind of experiment: Antimicrobial activity against Mycobacterium smegmatis transformed with erm allele Mycobacterium abscessus isolate MC1082 preincubated with 2 ug/ml erythromycin for 20 to 24 hrs by broth microdilution method.
Assay [11] concerns Mycolicibacterium smegmatis. As to the kind of experiment: Antimicrobial activity against Mycobacterium smegmatis transformed with erm allele Mycobacterium abscessus isolate MC720 by broth microdilution method.
The test system of assay [12] is Mycobacteroides abscessus. Briefly: Antimicrobial activity against Mycobacterium abscessus isolate MC879 at day 7 by broth microdilution method. The note with it: isolate MC879, 168 h. The gist of the method:
(§1)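 Clarithromycin MIC by broth microdilution following CLSI guidelines. Organisms were preincubated […], for 3 days before the assay. This allowed at least two generations, judged by the rise in turbidity. The MIC was read at the stated day, with incubation extended from day 3 to as long as 14 days.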

The subject of assay [13] is Mycolicibacterium smegmatis. Briefly: Antimicrobial activity against Mycobacterium smegmatis transformed with erm allele Mycobacterium abscessus isolate MC879 by broth microdilution method.
Assay [14] has as its system Mycobacteroides abscessus. As to the kind of experiment: Antimicrobial activity against Mycobacterium abscessus isolate MC1028 on day 4 by broth microdilution method. The conditions noted are these: isolate MC1028, 96 h.
The subject of assay [15] is Mycobacteroides abscessus. Briefly: Antimicrobial activity against Mycobacterium abscessus isolate MC958 on day 4 by broth microdilution method. The conditions noted are these: isolate MC958, 96 h.
Assay [16] concerns Mycolicibacterium smegmatis. Briefly: Antimicrobial activity against Mycobacterium smegmatis transformed with erm allele Mycobacterium abscessus isolate MAB30 preincubated with 2 ug/ml erythromycin for 20 to 24 hrs by broth microdilution method.
Assay [17] relates to Mycobacteroides abscessus. Briefly: Antimicrobial activity against Mycobacterium abscessus isolate MC958 at day 7 by broth microdilution method. The note with it: isolate MC958, 168 h. The gist of the method: as §1
For assay [18], the system named is Mycolicibacterium smegmatis. As to the kind of experiment: Antimicrobial activity against Mycobacterium smegmatis transformed with erm allele Mycobacterium abscessus isolate MC1028 preincubated with 2 ug/ml erythromycin for 20 to 24 hrs by broth microdilution method.
In assay [19] the test system is Mycolicibacterium smegmatis. As to the kind of experiment: Antimicrobial activity against Mycobacterium smegmatis transformed with erm allele Mycobacterium abscessus isolate MC719 by broth microdilution method.
For assay [20], the system named is Mycolicibacterium smegmatis. As to the kind of experiment: Antimicrobial activity against Mycobacterium smegmatis transformed with erm allele Mycobacterium abscessus isolate MC1082 by broth microdilution method.
Assay [21] relates to Mycolicibacterium smegmatis. Briefly: Antimicrobial activity against Mycobacterium smegmatis transformed with erm allele Mycobacterium abscessus isolate MC879-2 preincubated with 2 ug/ml erythromycin for 20 to 24 hrs by broth microdilution method.
Assay [22] deals with Mycolicibacterium smegmatis. Briefly: Antimicrobial activity against Mycobacterium smegmatis transformed with erm allele Mycobacterium abscessus isolate MC879-2 by broth microdilution method.
Assay [23] has as its system Mycobacteroides abscessus. Briefly: Antimicrobial activity against Mycobacterium abscessus isolate MC879 at day 5 preincubated with 0.1 ug/ml for 3 days by broth microdilution method. The procedure, abridged: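 To test inducible resistance, cultures were preincubated for 3 days in clarithromycin or erythromycin, within 0.01–1 μg/ml. The period was set so cultures passed at least two generations, judged by turbidity increase. Clarithromycin MIC was then determined by CLSI-conforming broth microdilution and read on the stated day, from day 3 up to 14.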

The term MIC denotes the least concentration at which growth counts as inhibited. With `CC[C@H]1OC(=O)[C@H](C)C(=O)[C@H](C)[C@@H](O[C@@H]2O[C@H](C)C[C@H](N(C)C)[C@H]2O)[C@](C)(OC)C[C@@H](C)C(=O)[C@H](C)[C@H]2N(CCCCn3cnc(-c4cccnc4)c3)C(=O)O[C@]12C` [TELITHROMYCIN], the MIC in [1] is > 128 µg/mL; in [2] it was 4 µg/mL (≈ 4.93 µM); in assay [3] it was > 128 µg/mL; in assay [4], > 128 µg/mL; in assay [5] it was > 128 µg/mL; in assay [6], 8 µg/mL (≈ 9.85 µM). The MIC was > 128 µg/mL in assay [7]; 32 µg/mL (≈ 39.4 µM) in assay [8]; 4 µg/mL (≈ 4.93 µM) in assay [9]; 4 µg/mL in assay [10]; 8 µg/mL (≈ 9.85 µM) in [11]; > 128 µg/mL in assay [12]. Moreover, the MIC in assay [13] is 8 µg/mL (≈ 9.85 µM); in assay [14], 32 µg/mL (≈ 39.4 µM); in [15], 32 µg/mL (≈ 39.4 µM); in [16], 4 µg/mL; in assay [17] it was > 128 µg/mL; in [18], 4 µg/mL. Besides, the MIC in assay [19] is 8 µg/mL (≈ 9.85 µM); in [20], 4 µg/mL (≈ 4.93 µM).

For the compound `CC[C@H]1OC(=O)[C@H](C)[C@@H](O[C@H]2C[C@@](C)(OC)[C@@H](O)[C@H](C)O2)[C@H](C)[C@@H](O[C@@H]2O[C@H](C)C[C@H](N(C)C)[C@H]2O)[C@](C)(O)C[C@@H](C)C(=O)[C@H](C)[C@@H](O)[C@]1(C)O` [ERYTHROMYCIN], the MIC in assay [2] was 4 µg/mL (≈ 5.45 µM); in assay [3], > 128 µg/mL; in [4], > 128 µg/mL; in assay [5], > 128 µg/mL; in assay [6] it was 32 µg/mL (≈ 43.6 µM); in [7] it was > 128 µg/mL. Also, the MIC in [21] was > 128 µg/mL; in [9], 4 µg/mL (≈ 5.45 µM); in assay [10], 4 µg/mL; in [11] it was 32 µg/mL (≈ 43.6 µM); in assay [13], 32 µg/mL (≈ 43.6 µM); in [22], 32 µg/mL (≈ 43.6 µM). The MIC worked out at 4 µg/mL in [16], 4 µg/mL in assay [18], 32 µg/mL (≈ 43.6 µM) in assay [19] and 4 µg/mL (≈ 5.45 µM) in assay [20].

Consider `CCC[C@@H]1C[C@@H](C(=O)N[C@@H]([C@H]2O[C@H](SC)[C@H](O)[C@@H](O)[C@H]2O)[C@H](C)Cl)N(C)C1` [CLINDAMYCIN], for which the minimum inhibitory concentration (MIC) is > 256 µg/mL in [1]; 64 µg/mL (≈ 151 µM) in assay [23]; 32 µg/mL (≈ 75.3 µM) in assay [2]; > 512 µg/mL in assay [3]; > 512 µg/mL in assay [4]; > 512 µg/mL in assay [5]. For the same compound, the MIC in assay [6] was 64 µg/mL (≈ 151 µM); in assay [7], > 512 µg/mL; in assay [8], 64 µg/mL (≈ 151 µM); in assay [9], 32 µg/mL (≈ 75.3 µM); in [10] it was 32 µg/mL; in [11], 64 µg/mL (≈ 151 µM). Besides, the MIC was > 256 µg/mL in assay [12]; 64 µg/mL (≈ 151 µM) in assay [13]; 64 µg/mL (≈ 151 µM) in assay [14]; 32 µg/mL in [16]; > 256 µg/mL in assay [17]; 32 µg/mL in assay [18]. The MIC in assay [19] stood at 64 µg/mL (≈ 151 µM); in assay [20], 32 µg/mL (≈ 75.3 µM).

Consider `CC[C@H]1NC(=O)[C@@H](NC(=O)c2ncccc2O)[C@@H](C)OC(=O)[C@H](c2ccccc2)NC(=O)[C@@H]2CC(=O)[C@H](CS[C@@H]3CN4CCC3CC4)CN2C(=O)[C@H](Cc2ccc(N(C)C)cc2)N(C)C(=O)[C@@H]2CCCN2C1=O` [QUINUPRISTIN] ({Picolinoyl(3-OH)}-T[dAbu]P[NMePhe(4-NMe2)][X1][Phg]; ester 1-C), for which the MIC in assay [1] is > 256 µg/mL; in assay [23] it was 64 µg/mL (≈ 62.6 µM); in [2], 128 µg/mL (≈ 125 µM); in [3], 128 µg/mL; in assay [4] it was 128 µg/mL; in assay [5], 128 µg/mL. Further, the MIC in [6] was 128 µg/mL (≈ 125 µM); in assay [7], 128 µg/mL; in assay [8], 64 µg/mL (≈ 62.6 µM); in [9], 128 µg/mL (≈ 125 µM); in [10] it was 128 µg/mL; in assay [11] it was 128 µg/mL (≈ 125 µM). Also, the MIC is > 256 µg/mL in assay [12]; 128 µg/mL (≈ 125 µM) in assay [13]; 64 µg/mL (≈ 62.6 µM) in [14]; 128 µg/mL in [16]; > 256 µg/mL in assay [17]; 128 µg/mL in assay [18]. Besides, the MIC in assay [19] and in assay [20] was 128 µg/mL (≈ 125 µM) in each case.
